Assay results published in ChEMBL document CHEMBL3739335, “Phosphonooxymethyl Prodrug of Triptolide: Synthesis, Physicochemical Characterization, and Efficacy in Human Colon Adenocarcinoma and Ovarian Cancer Xenografts” (J Med Chem, 2015).

Experiments:
Mus musculus [1] = experiment: Toxicity in athymic nude mouse xenografted with human A2780 cells assessed as anorexia at 1.2 mg/kg, po administered for 30 days; format: organism-based; settings: in vivo, 720 h
Method in brief: (§1)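 Female athymic nude mice, 7–9 weeks old, received 2.5 × 10^6 A2780 cells subcutaneously in the flank in 50% Matrigel/RPMI 1640. Mice were randomized at a mean tumor volume of 188 mm3, 10 per group. Daily oral gavage in USP saline (0.2 mL) for 30 days, dosed on group-mean body weight. Clinical signs, survival and body weights were recorded.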

[2] = Chemical stability of the compound in buffer assessed as pseudo-first-order rate constant at 4 degC at pH 7.4 by Arrhenius plot analysis; format: physicochemical
Method in brief: (§2)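 Pseudo-first-order kobsd at each temperature was fitted to an Arrhenius plot, which was extrapolated to 25 and 4 °C. t1/2 and t90 (time for 10% loss) were calculated from the extrapolated kobsd.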

[3] = Chemical stability of the compound in buffer assessed as compound remaining at pH 2 after 1 hr by HPLC analysis; format: physicochemical; settings: read-out: Stability
[4] = Chemical stability of the compound in buffer assessed as compound remaining at pH 6 after 24 hrs by HPLC analysis; format: physicochemical; settings: read-out: Stability
[5] = Chemical stability of the compound in buffer assessed as compound remaining at pH 2 after 2 hrs by HPLC analysis; format: physicochemical; settings: read-out: Stability
[6] = Chemical stability of the compound in buffer assessed as compound remaining at pH 6 after 4 hrs by HPLC analysis; format: physicochemical; settings: read-out: Stability
[7] = Chemical stability of the compound in buffer assessed as compound remaining at pH 4 after 4 hrs by HPLC analysis; format: physicochemical; settings: read-out: Stability
[8] = Chemical stability of the compound in buffer assessed as compound remaining at pH 4 after 24 hrs by HPLC analysis; format: physicochemical; settings: read-out: Stability
[9] = Stability of the compound in simulated gastric fluid assessed as compound remaining after 8 hrs by HPLC analysis
[10] = Chemical stability of the compound in buffer assessed as pseudo-first-order rate constant at 60 degC at pH 7.4 by Arrhenius plot analysis; format: physicochemical
[11] = Stability of the compound in simulated gastric fluid assessed as compound remaining after 1 hr by HPLC analysis
[12] = Chemical stability of the compound in buffer assessed as compound remaining at pH 7.4 after 2 hrs by HPLC analysis; format: physicochemical; settings: read-out: Stability
[13] = Half life of the compound in buffer at 25 degC at pH 7.4; format: ADME; method in brief: as §2
Mus musculus [14] = experiment: Toxicity in athymic nude mouse xenografted with human A2780 cells assessed as survival at 0.6 to 0.9 mg/kg, ip administered for 30 days; format: organism-based; settings: in vivo, 720 h
Method in brief: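 Female athymic nude mice, 7–9 weeks old, carried subcutaneous flank A2780 xenografts (2.5 × 10^6 cells in 50% Matrigel). Randomized at 188 mm3 mean tumor volume, 10 per group. Daily intraperitoneal dosing in USP saline (0.2 mL) for 30 days, based on group-mean weight. Survival and clinical signs were monitored.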

[15] = Chemical stability of the compound in buffer assessed as pseudo-first-order rate constant at 25 degC at pH 7.4 by Arrhenius plot analysis; format: physicochemical; method in brief: as §2
[16] = Chemical stability of the compound in buffer assessed as compound remaining at pH 7.4 after 4 hrs by HPLC analysis; format: physicochemical; settings: read-out: Stability
Mus musculus [17] = experiment: Toxicity in athymic nude mouse xenografted with human HT-29 cells assessed as mortality at 0.9 mg/kg, ip administered for 2 weeks followed by 3 times per week; format: organism-based; settings: in vivo, 336 h
Method in brief: (§3)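 Female athymic nude mice, 7–9 weeks old, received 1.74 × 10^6 HT-29 cells subcutaneously in the right flank in 50% Matrigel/McCoy's 5A. Randomized at 110 mm3, 10 per group. Intraperitoneal dosing in USP saline (0.2 mL) over a 28-day period on the stated schedule. Body weights were taken twice weekly; clinical signs and survival were recorded.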

[18] = Stability of the compound in simulated gastric fluid assessed as compound remaining after 24 hrs by HPLC analysis
[19] = Stability of the compound in simulated intestinal fluid assessed as compound remaining at pH 7.5 after 8 hrs by HPLC analysis; format: ADME; settings: read-out: Stability
Method in brief: (§4)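 Drug incubated in simulated gastric fluid or simulated intestinal fluid and sampled at 0, 1, 2, 4, 8 and 24 h. Percent remaining was measured by reversed-phase C18 HPLC with photodiode-array detection, using a 20-min gradient of 10–70% acetonitrile against 10 mM sodium phosphate buffer at pH 7.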

[20] = Chemical stability of the compound in buffer assessed as compound remaining at pH 2 after 24 hrs by HPLC analysis; format: physicochemical; settings: read-out: Stability
[21] = Stability of the compound in simulated intestinal fluid assessed as compound remaining at pH 7.5 after 4 hrs by HPLC analysis; format: ADME; settings: read-out: Stability; method in brief: as §4
[22] = Chemical stability of the compound in buffer assessed as compound remaining at pH 9 after 1 hr by HPLC analysis; format: physicochemical; settings: read-out: Stability
[23] = Chemical stability of the compound in buffer assessed as compound remaining at pH 4 after 2 hrs by HPLC analysis; format: physicochemical; settings: read-out: Stability
[24] = Chemical stability of the compound in buffer assessed as compound remaining at pH 6 after 1 hr by HPLC analysis; format: physicochemical; settings: read-out: Stability
Mus musculus [25] = experiment: Toxicity in athymic nude mouse xenografted with human HT-29 cells assessed as mortality at 0.9 mg/kg, ip administered for 4 weeks; format: organism-based; settings: in vivo, 672 h; method in brief: as §3
[26] = Stability of the compound in simulated intestinal fluid assessed as compound remaining at pH 7.5 after 1 hr by HPLC analysis; format: ADME; settings: read-out: Stability; method in brief: as §4
[27] = Chemical stability of the compound in buffer assessed as compound remaining at pH 1 after 24 hrs by HPLC analysis; format: physicochemical; settings: read-out: Stability
Mus musculus [28] = experiment: Toxicity in athymic nude mouse xenografted with human A2780 cells assessed as mortality at 0.6 to 0.9 mg/kg, po administered for 30 days; format: organism-based; settings: in vivo, 720 h; method in brief: as §1
[29] = Chemical stability of the compound in buffer assessed as compound remaining at pH 1 after 1 hr by HPLC analysis; format: physicochemical; settings: read-out: Stability
[30] = Chemical stability of the compound in buffer assessed as compound remaining at pH 7.4 after 8 hrs by HPLC analysis; format: physicochemical; settings: read-out: Stability
Mus musculus [31] = experiment: Toxicity in athymic nude mouse xenografted with human A2780 cells assessed as moribund condition at 1.2 mg/kg, po administered for 30 days; format: organism-based; settings: in vivo, 720 h; method in brief: as §1
Mus musculus [32] = experiment: Toxicity in athymic nude mouse xenografted with human HT-29 cells assessed as skin irritation at 0.9 mg/kg, ip administered 14 days measured post last dose; format: organism-based; settings: in vivo, 336 h
[33] = Chemical stability of the compound in buffer assessed as compound remaining at pH 1 after 8 hrs by HPLC analysis; format: physicochemical; settings: read-out: Stability
Mus musculus [34] = experiment: Toxicity in athymic nude mouse xenografted with human HT-29 cells assessed as necrosis at 0.9 mg/kg, ip administered 14 days measured post last dose; format: organism-based; settings: in vivo, 336 h; method in brief: as §3
[35] = Chemical stability of the compound in buffer assessed as pseudo-first-order rate constant at 70 degC at pH 7.4 by Arrhenius plot analysis; format: physicochemical

In the case of `CC(C)[C@]12O[C@H]1[C@@H]1O[C@]13[C@]1(O[C@H]1C[C@H]1C4=C(CC[C@@]13C)C(=O)OC4)[C@@H]2OCOP(=O)([O-])[O-].[Na+].[Na+]` [MINNELIDE], the Activity (Mus musculus [1]) is reported as “Toxic”, the K [2] is reported as 6.5 ×10⁻⁶ /hr and the remaining at 1 h [3] is reported as 98%. For the same compound, the remaining at 24 h [4] was 99%, the remaining at 2 h [5] was 97% and the remaining at 4 h [6] was 100%. The remaining at 4 h [7] was 100%, the remaining at 24 h [8] was 99% and the remaining at 8 h [9] was 47%. It also gave a K [10] of 0.002482 h⁻¹, a remaining at 1 h [11] of 93% and a remaining at 2 h [12] of 100%. For the same compound, the t1/2 [13] was 0.92 yr, the Activity (Mus musculus [14]) was “Non-toxic” and the K [15] was 8.6 ×10⁻⁵ /hr. For the same compound, the remaining at 4 h [16] was 100%, the Activity (Mus musculus [17]) was “Toxic” and the remaining at 24 h [18] was 0%. The remaining at 8 h [19] was 99%, the remaining at 24 h [20] was 83% and the remaining at 4 h [21] was 100%. It also gave a remaining at 1 h [22] of 100%, a remaining at 2 h [23] of 100% and a remaining at 1 h [24] of 100%. The Activity (Mus musculus [25]) was “Toxic”, the remaining at 1 h [26] was 100% and the remaining at 24 h [27] was 0%. For the same compound, the Activity (Mus musculus [28]) was “Toxic”, the remaining at 1 h [29] was 89% and the remaining at 8 h [30] was 100%. The Activity (Mus musculus [31]) was “Toxic”, the Activity (Mus musculus [32]) was “Toxic” and the remaining at 8 h [33] was 39%. The Activity (Mus musculus [34]) was “Toxic” and the K [35] was 0.008659 h⁻¹.
